Results collected from several papers.
Technique: competition with immobilised ligand
RPS6KA2 C-terminal kinase domain: Ribosomal protein S6 kinase alpha-2, C-terminal kinase domain (RPS6KA2, Homo sapiens, UniProt Q15349)
RPS6KA2 N-terminal kinase domain: Ribosomal protein S6 kinase alpha-2, N-terminal kinase domain (RPS6KA2, Homo sapiens, UniProt Q15349)

Compound | target | test | conditions | remaining binding
CCN1CCN(Cc2ccc(C(=O)Nc3ccc(C)c(Oc4ccc5c(c4)CC(=O)N5)c3)cc2C(F)(F)F)CC1 | RPS6KA2 C-terminal kinase domain | binding | 1 µM | 91%
CS(=O)(=O)N1CCCC(NC(=O)[C@H](CCC2CCCCC2)NC(=O)c2ccc(CNC(=O)c3cnc4ccccn34)cc2)C1 (stereo partly drawn) | RPS6KA2 C-terminal kinase domain | cell-free assay | 0.1 µM | 94%
C[C@@H](c1ccc(-n2cnc3c(N)ncnc32)cc1)N1CCc2nn(C)c(Cc3ccccc3)c2C1=O | RPS6KA2 N-terminal kinase domain | binding | 0.1 µM | 96%
Nc1ncc2c(n1)-c1c([nH]c3ccc(C#CC4CC4)cc13)CCCC2 | RPS6KA2 C-terminal kinase domain | binding | 1 µM | 92%
COc1cnc(Nc2cccc(S(N)(=O)=O)c2)nc1N1CCN(c2ccccc2)CC1 | RPS6KA2 N-terminal kinase domain | binding | 1 µM | 93%
C[C@@H](c1cccc(C#N)c1)n1cc(Cl)cc(C(N)=O)c1=N | RPS6KA2 C-terminal kinase domain | cell-free assay | 1 µM | 100%
COc1ccnn2ncc(-c3ccnc(N(C)C)n3)c12 | RPS6KA2 C-terminal kinase domain | binding | 1 µM | 100%
COc1ccc2c(O[C@@H]3C[C@H]4C(=O)N[C@]5(C(=O)O)CC5/C=C\CCCCC[C@H](NC(=O)OC5CCCC5)C(=O)N4C3)cc(-c3csc(NC(=O)C(C)C)n3)nc2c1C (stereo partly drawn) | RPS6KA2 C-terminal kinase domain | cell-free assay | 1 µM | 100%
O=C(NCCCN1CCOCC1)c1ccc(Nc2nccc(-c3cc4ccccc4s3)n2)cc1 | RPS6KA2 C-terminal kinase domain | binding | 1 µM | 16%
CN(CCCC(F)(F)F)c1nccc(-c2cnn3ncccc23)n1 | RPS6KA2 C-terminal kinase domain | binding | 1 µM | 100%
COc1ncc2cc3ccccc3nc2c1C#N | RPS6KA2 C-terminal kinase domain | cell-free assay | 5 µM | 94%
c1cncc(-c2cccc(Nc3nccc(NC4CCCCC4)n3)c2)c1 | RPS6KA2 N-terminal kinase domain | binding | 10 µM | 44%
O=C(c1ccc(Nc2nccc(-c3cc4ccccc4s3)n2)cc1)N1CCC(N2CCCC2)CC1 | RPS6KA2 N-terminal kinase domain | binding | 1 µM | 100%
N[C@@H]1CCN(c2nccc(-c3cnn4ncccc34)n2)C1 | RPS6KA2 N-terminal kinase domain | binding | 1 µM | 100%
Cc1cnc(Nc2ccc(C(=O)N3CCC(N4CCCC4)CC3)cc2)nc1-c1cc2ccccc2s1 | RPS6KA2 N-terminal kinase domain | binding | 1 µM | 100%
CN(C)c1nccc(-c2cnn3ncccc23)n1 | RPS6KA2 N-terminal kinase domain | binding | 1 µM | 100%
C=CC(=O)N1CCC(C(=O)NCC(=O)N2CCN(c3nc(-c4cnc(N)nc4C(F)F)nc(N4CCOCC4)n3)CC2)CC1 | RPS6KA2 N-terminal kinase domain | binding | 1 µM | 82%

Compound | target | test | conditions | remaining binding
O=C(c1ccc(Nc2ncc(Cl)c(-c3cc4ccccc4s3)n2)cc1)N1CCC(N2CCCC2)CC1 | RPS6KA2 N-terminal kinase domain | binding | 1 µM | 100%
O=C(NCC1CCOCC1)c1n[nH]cc1NC(=O)c1c(F)cccc1F | RPS6KA2 C-terminal kinase domain | binding | 1 µM | 100%
O=C(NCCCN1CCOCC1)c1ccc(Nc2ncc(Cl)c(-c3ccc(Cl)s3)n2)cc1 | RPS6KA2 C-terminal kinase domain | binding | 1 µM | 63%
O=C(Nc1cccnn1)N1CCC(=Cc2cccc(Oc3ccc(C(F)(F)F)cn3)c2)CC1 | RPS6KA2 C-terminal kinase domain | cell-free assay | 1 µM | 100%
O=C(c1ccc(Nc2ncc(Cl)c(-c3ccc(Cl)s3)n2)cc1)N1CCC(N2CCCC2)CC1 | RPS6KA2 C-terminal kinase domain | binding | 1 µM | 71%
O=C(Nc1c[nH]nc1C(=O)NC1CCNCC1)c1cc(F)cc(F)c1 | RPS6KA2 N-terminal kinase domain | binding | 1 µM | 100%
O=S(=O)(NC1CCC(c2cc(F)ccc2F)(S(=O)(=O)c2ccc(Cl)cc2)CC1)C(F)(F)F (stereo not drawn) | RPS6KA2 C-terminal kinase domain | cell-free assay | 1 µM | 95%
COc1cnc(Nc2cccc(S(N)(=O)=O)c2)nc1N1CCN(c2ccccc2)C(=O)C1 | RPS6KA2 C-terminal kinase domain | binding | 1 µM | 100%
Cc1cnn2ncc(-c3ccnc(N(C)C)n3)c2c1 | RPS6KA2 C-terminal kinase domain | binding | 1 µM | 100%
CCS(=O)(=O)c1cc2cc(C[C@](O)(CC(C)(C)c3ccc(F)cc3C(N)=O)C(F)(F)F)[nH]c2cn1 | RPS6KA2 C-terminal kinase domain | cell-free assay | 1 µM | 81%
FC(F)(F)Oc1cccc(-c2cnc3ccc(-c4ccncc4)nn23)c1 | RPS6KA2 C-terminal kinase domain | binding | 5 µM | 82%
CN(C)c1nccc(-c2cnc3ncccn23)n1 | RPS6KA2 C-terminal kinase domain | binding | 1 µM | 91%
N#CC1(c2ccccn2)CCN(Cc2cc(C(=O)N3CCCC3)c(=O)n3ccccc23)CC1 | RPS6KA2 N-terminal kinase domain | cell-free assay | 1 µM | 88%
CC1CCCN1c1nccc(-c2cnn3ncccc23)n1 (stereo not drawn) | RPS6KA2 N-terminal kinase domain | binding | 1 µM | 100%
CO[C@H]1CC[C@H](CNc2ccc(S(=O)(=O)NC(=O)c3ccc(N4CCN(CC5=C(c6ccc(Cl)cc6)CC(C)(C)CC5)CC4)cc3Oc3cnc4[nH]ccc4c3)cc2[N+](=O)[O-])CC1 | RPS6KA2 N-terminal kinase domain | cell-free assay | 1 µM | 97%
CNC(=O)[C@@H]1CC[C@@H](n2c(-c3ccc4cnccc4c3)nc3ccc(C(=O)NCc4cccc(C(N)=O)c4)cc32)C1 | RPS6KA2 C-terminal kinase domain | binding | 1 µM | 91%
